Calls of active or inactive are those of the source. No cut-off for these calls is given here.
Legend:
[1] = system: TrkB-stable; assay: Induction of PI3K signaling activation in TrkB-stable cells; assay type: cell-based
[2] = system: T17; assay: Induction of MAPK phosphorylation in mouse T17 cells
[3] = system: SN56; assay: Suppression of staurosporine-initiated apoptosis in mouse SN56 cells at 0.5 uM; assay type: functional, cell-based
Outline: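 Murine SN56 basal forebrain cells and their rat-TrkA stably transfected line T17 (DMEM, 1 mM pyruvate, 10% FBS; T17 with 300 μg/ml G418). Cells were preincubated with 0.5 μM compound, then given 1 μM staurosporine for 9 h. Apoptosis was read with the caspase-3-activated dye MR(DEVD)2 (10 μM, last hour) plus Hoechst counterstain after fixation. Three independent experiments, mean ± SD.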

[4] = molecular target: High affinity nerve growth factor receptor (Rattus norvegicus) (UniProt P35739); assay: Induction of TrkA phosphorylation in rat hippocampal neurons at 0.5 uM after 30 mins; assay type: tissue-based; settings: Hippocampus
Outline: (§1)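 Primary hippocampal neurons were treated with 0.5 μM compounds for 30 min; lysates were immunoblotted with anti-phospho-Trk Y490 antibody. Repeated more than three times.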

[5] = system: TrkB-stable; assay: Induction of MAPK signaling activation in TrkB-stable cells; assay type: cell-based
[6] = molecular target: BDNF/NT-3 growth factors receptor (Homo sapiens) (UniProt Q16620); assay: Binding affinity to TrkB
[7] = molecular target: High affinity nerve growth factor receptor (Homo sapiens) (UniProt P04629); assay: Stimulation of TrkA dimerization co-transfected in HEK293 cells at 0.5 uM after 30 mins by immunoblotting analysis in presence of green fluorescent protein; assay type: cell-based
Outline: (§2)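 HEK293 cells were cotransfected with GFP-TrkA plus HA-TrkA or HA-TrkB, then treated with 0.5 μM compound for 30 min. GFP-TrkA was immunoprecipitated with anti-GFP and coprecipitated receptor detected by anti-HA immunoblot.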

[8] = system: PC-12; assay: Blockade of induction of neurite outgrowth in rat PC12 cells in presence of K252a; assay type: functional, cell-based
[9] = system: Hippocampal neurone; assay: Neuroprotective effect in oxygen-glucose deprivation triggered cell death in rat hippocampal neurons after 30 mins; assay type: functional, tissue-based; settings: Hippocampus
Outline: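 Primary hippocampal neurons were pretreated with compounds or NGF 30 min before oxygen–glucose deprivation; apoptosis was assayed 3 h later, including a dose titration. Three independent experiments, mean ± SD.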

[10] = molecular target: High affinity nerve growth factor receptor (Rattus norvegicus) (UniProt P35739); assay: Induction of Akt phosphorylation in rat primary hippocampal neurons after 30 mins; assay type: tissue-based; settings: Hippocampus
Outline: (§3)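 Hippocampal neurons were given 0.5 μM compound for 5–180 min (time course), or a dose range for 30 min, with 50 ng/ml NGF for comparison. Akt phosphorylation was detected by immunoblotting with phospho-Akt (473/308) antibodies.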

[11] = molecular target: High affinity nerve growth factor receptor (Homo sapiens) (UniProt P04629); assay: Binding affinity to TrkA kinase
Outline: (§4)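 GFP-tagged TrkA (wild-type or kinase-dead) expressed in transfected HEK293 cells; lysates bound to gambogic amide immobilised on Affi-Gel 102 through an amide bond. For Kd, TrkA-loaded beads were competed with increasing free compound. After extensive washing, bead-bound protein was immunoblotted with anti-GFP and quantitated densitometrically.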

[12] = molecular target: Tumor necrosis factor receptor superfamily member 16 (Homo sapiens) (UniProt P08138); assay: Binding affinity to p75NTR
[13] = molecular target: NT-3 growth factor receptor (Homo sapiens) (UniProt Q16288); assay: Induction of TrkC tyrosine phosphorylation in transfected HEK293 cells; assay type: cell-based
[14] = system: Hippocampal neurone; assay: Neuroprotective effect in glutamate-induced cell death in rat hippocampal neurons after 30 mins; assay type: functional, tissue-based; settings: Hippocampus
Outline: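 Primary hippocampal neurons were pretreated with compounds for 30 min, then exposed to 50 μM glutamate for 16 h. Apoptosis was quantified with the MR(DEVD)2 caspase-3 dye; NGF served as positive control. Three independent experiments, mean ± SD.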

[15] = molecular target: Mitogen-activated protein kinase 1 (Mus musculus) (UniProt P63085); assay: Induction of ERK2 phosphorylation in mouse T17 cells
[16] = molecular target: High affinity nerve growth factor receptor (Rattus norvegicus) (UniProt P35739); assay: Induction of Akt phosphorylation in rat primary hippocampal neurons at 0.5 uM; settings: Hippocampus, TDE = time-dependent effect; outline: as §3
[17] = molecular target: High affinity nerve growth factor receptor (Rattus norvegicus) (UniProt P35739); assay: Induction of TrkA tyrosine phosphorylation in rat hippocampal neurons at 0.5 uM after 30 mins by immunoblotting staining; assay type: tissue-based; settings: Hippocampus; outline: as §1
[18] = system: Mus musculus; assay: Neuroprotective effect on C57BL/6 mouse hippocampal CA1 region assessed as decrease in kainic acid-induced neuronal cell death at 2 mg/kg, sc after 5 days; assay type: functional; set-up: scale not given: the % may be the effect or the level left; settings: route subcutaneous
Outline: (§5)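 C57BL/6 mice were given 2 mg/kg s.c., followed by 25 mg/kg kainic acid. After 5 days, mice were perfused and 5 μm brain sections cut. Hippocampal apoptosis was quantified by TUNEL with DAPI counterstain.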

[19] = molecular target: High affinity nerve growth factor receptor (Rattus norvegicus) (UniProt P35739); assay: Reversal of TrkA phosphorylation in rat hippocampal neurons at 0.5 uM after 30 mins in presence of K252a; assay type: tissue-based; settings: Hippocampus
[20] = molecular target: High affinity nerve growth factor receptor (Homo sapiens) (UniProt P04629); assay: Induction of TrkA tyrosine phosphorylation in transfected HEK293 cells; assay type: cell-based
[21] = molecular target: High affinity nerve growth factor receptor (Homo sapiens) (UniProt P04629); assay: Binding affinity to TrkA; outline: as §4
[22] = system: Mus musculus; assay: Neuroprotective effect on C57BL/6 mouse hippocampal CA3 region assessed as decrease in kainic acid-induced neuronal cell death at 2 mg/kg, sc after 5 days; assay type: functional; set-up: scale not given: the % may be the effect or the level left; settings: route subcutaneous; outline: as §5
[23] = system: PC-12; assay: Induction of neurite outgrowth in rat PC12 cells; assay type: functional, cell-based
Outline: (§6)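 PC12 cells were seeded at 1 × 10^4 per well on poly-L-lysine and grown 24 h, then treated with compounds (0.5 μM, or 10–50 nM in dose series) or NGF for 5 days, with medium replenished every other day. Neurites were counted as processes longer than two cell bodies. Three independent experiments.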

[24] = system: PC-12; assay: Induction of neurite outgrowth in rat PC12 cells at 0.5 uM after 5 days; assay type: functional, cell-based; outline: as §6
[25] = molecular target: Epidermal growth factor receptor (Homo sapiens) (UniProt P00533); assay: Binding affinity to EGFR
[26] = Suppression of staurosporine-initiated apoptosis in mouse T17 cells at 0.5 uM
[27] = system: HEK293; assay: Stimulation of TrkA and TrkB dimerization co-transfected in HEK293 cells at 0.5 uM after 30 mins by immunoblotting analysis; assay type: cell-based; outline: as §2
[28] = molecular target: NT-3 growth factor receptor (Homo sapiens) (UniProt Q16288); assay: Binding affinity to TrkC
[29] = organism: Rattus norvegicus; assay: Induction of TrkA Y751 tyrosine phosphorylation in rat hippocampal neurons at 0.5 uM after 30 mins by immunoblotting staining; assay type: tissue-based; settings: Hippocampus
[30] = molecular target: Mitogen-activated protein kinase 3 (Homo sapiens) (UniProt P27361); assay: Induction of ERK1 phosphorylation
[31] = molecular target: Mitogen-activated protein kinase 3 (Mus musculus) (UniProt Q63844); assay: Induction of ERK1 phosphorylation in mouse T17 cells
[32] = organism: Rattus norvegicus; assay: Reversal of TrkA Y490 phosphorylation in rat hippocampal neurons at 0.5 uM after 30 mins in presence of K252a; assay type: tissue-based; settings: Hippocampus
[33] = organism: Rattus norvegicus; assay: Reversal of TrkA Y751 phosphorylation in rat hippocampal neurons at 0.5 uM after 30 mins in presence of K252a; assay type: tissue-based; settings: Hippocampus
[34] = molecular target: BDNF/NT-3 growth factors receptor (Homo sapiens) (UniProt Q16620); assay: Induction of TrkB tyrosine phosphorylation in transfected HEK293 cells; assay type: cell-based
[35] = molecular target: Mitogen-activated protein kinase 1 (Homo sapiens) (UniProt P28482); assay: Induction of ERK2 phosphorylation
[36] = molecular target: Receptor tyrosine-protein kinase erbB-3 (Homo sapiens) (UniProt P21860); assay: Binding affinity to ErbB3
[37] = molecular target: RAC-alpha serine/threonine-protein kinase (Mus musculus) (UniProt P31750); assay: Induction of Akt phosphorylation in mouse T17 cells
Sequence of RAC-alpha serine/threonine-protein kinase (Mus musculus) (P31750 whole entry, looked up): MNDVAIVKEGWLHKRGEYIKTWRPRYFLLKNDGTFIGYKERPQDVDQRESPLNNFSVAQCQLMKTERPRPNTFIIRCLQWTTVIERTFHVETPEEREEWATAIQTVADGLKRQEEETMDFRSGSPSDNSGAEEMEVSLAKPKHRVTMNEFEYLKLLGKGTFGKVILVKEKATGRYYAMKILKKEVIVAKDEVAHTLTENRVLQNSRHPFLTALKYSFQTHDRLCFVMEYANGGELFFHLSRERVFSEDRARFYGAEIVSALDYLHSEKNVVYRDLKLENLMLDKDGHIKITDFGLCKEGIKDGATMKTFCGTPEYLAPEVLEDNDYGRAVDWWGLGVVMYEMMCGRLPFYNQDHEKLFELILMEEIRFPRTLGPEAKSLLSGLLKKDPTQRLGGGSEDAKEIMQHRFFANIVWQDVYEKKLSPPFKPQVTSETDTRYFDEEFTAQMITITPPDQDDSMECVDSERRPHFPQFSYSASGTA

Sequence of High affinity nerve growth factor receptor (Homo sapiens) (P04629 33-796 limits assumed): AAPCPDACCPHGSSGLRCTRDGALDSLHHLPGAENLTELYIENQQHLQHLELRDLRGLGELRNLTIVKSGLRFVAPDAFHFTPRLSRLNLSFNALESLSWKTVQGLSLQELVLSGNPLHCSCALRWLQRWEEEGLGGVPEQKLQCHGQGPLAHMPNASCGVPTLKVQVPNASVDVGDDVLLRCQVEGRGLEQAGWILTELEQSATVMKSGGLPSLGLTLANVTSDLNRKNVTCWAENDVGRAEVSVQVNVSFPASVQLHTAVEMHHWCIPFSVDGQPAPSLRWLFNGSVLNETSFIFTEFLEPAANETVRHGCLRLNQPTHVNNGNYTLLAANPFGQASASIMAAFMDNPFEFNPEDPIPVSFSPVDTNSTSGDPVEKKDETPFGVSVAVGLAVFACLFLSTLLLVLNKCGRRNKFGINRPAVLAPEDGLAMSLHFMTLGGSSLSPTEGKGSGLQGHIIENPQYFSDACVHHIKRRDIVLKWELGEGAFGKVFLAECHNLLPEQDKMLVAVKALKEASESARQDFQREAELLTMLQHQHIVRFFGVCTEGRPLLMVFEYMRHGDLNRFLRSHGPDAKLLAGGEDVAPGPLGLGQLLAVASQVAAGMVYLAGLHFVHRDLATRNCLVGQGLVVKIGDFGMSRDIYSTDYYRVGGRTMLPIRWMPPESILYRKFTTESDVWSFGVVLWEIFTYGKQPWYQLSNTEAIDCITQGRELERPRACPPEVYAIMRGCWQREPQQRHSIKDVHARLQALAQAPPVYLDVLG
Sequence of High affinity nerve growth factor receptor (Rattus norvegicus) (P35739 whole entry): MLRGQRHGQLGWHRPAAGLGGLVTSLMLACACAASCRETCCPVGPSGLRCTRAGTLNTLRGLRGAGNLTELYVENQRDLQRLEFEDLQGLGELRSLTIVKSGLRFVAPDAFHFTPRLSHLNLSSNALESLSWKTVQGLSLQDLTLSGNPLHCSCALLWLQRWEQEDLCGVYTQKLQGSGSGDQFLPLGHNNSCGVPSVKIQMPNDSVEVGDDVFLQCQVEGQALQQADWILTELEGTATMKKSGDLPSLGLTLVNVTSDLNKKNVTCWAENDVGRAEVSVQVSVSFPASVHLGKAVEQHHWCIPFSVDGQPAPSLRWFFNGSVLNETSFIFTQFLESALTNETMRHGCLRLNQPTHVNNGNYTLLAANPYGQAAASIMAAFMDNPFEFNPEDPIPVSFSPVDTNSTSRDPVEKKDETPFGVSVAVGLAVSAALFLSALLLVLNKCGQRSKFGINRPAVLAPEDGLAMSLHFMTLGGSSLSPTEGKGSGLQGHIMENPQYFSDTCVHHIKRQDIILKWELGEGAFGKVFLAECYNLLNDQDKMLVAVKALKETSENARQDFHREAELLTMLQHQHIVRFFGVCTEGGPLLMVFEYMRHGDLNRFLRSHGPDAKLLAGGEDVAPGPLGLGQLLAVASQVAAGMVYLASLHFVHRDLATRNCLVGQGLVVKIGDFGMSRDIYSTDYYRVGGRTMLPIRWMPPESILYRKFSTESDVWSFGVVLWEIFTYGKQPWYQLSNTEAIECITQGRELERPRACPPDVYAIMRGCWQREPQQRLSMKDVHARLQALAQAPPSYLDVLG
Sequence of BDNF/NT-3 growth factors receptor (Homo sapiens) (Q16620 32-822 limits assumed): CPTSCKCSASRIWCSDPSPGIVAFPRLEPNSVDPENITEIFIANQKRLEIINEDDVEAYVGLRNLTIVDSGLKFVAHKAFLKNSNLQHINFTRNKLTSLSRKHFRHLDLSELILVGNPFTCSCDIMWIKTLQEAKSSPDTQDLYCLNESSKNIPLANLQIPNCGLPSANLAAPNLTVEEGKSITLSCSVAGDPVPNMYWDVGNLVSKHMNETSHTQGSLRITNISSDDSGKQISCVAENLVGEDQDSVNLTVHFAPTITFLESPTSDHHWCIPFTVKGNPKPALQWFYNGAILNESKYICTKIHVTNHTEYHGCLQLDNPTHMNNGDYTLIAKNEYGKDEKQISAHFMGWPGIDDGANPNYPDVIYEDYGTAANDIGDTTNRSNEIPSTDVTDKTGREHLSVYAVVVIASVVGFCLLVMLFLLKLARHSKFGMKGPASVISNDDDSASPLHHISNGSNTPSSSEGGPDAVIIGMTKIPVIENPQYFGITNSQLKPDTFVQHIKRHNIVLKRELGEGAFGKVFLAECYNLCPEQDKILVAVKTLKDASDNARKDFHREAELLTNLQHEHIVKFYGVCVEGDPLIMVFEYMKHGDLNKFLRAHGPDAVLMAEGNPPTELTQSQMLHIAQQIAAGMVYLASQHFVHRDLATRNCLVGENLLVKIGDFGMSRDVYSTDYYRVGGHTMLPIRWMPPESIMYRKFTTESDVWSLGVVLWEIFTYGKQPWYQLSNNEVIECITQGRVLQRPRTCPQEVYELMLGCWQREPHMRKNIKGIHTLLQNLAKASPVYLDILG
Sequence of NT-3 growth factor receptor (Homo sapiens) (Q16288 32-839 limits assumed): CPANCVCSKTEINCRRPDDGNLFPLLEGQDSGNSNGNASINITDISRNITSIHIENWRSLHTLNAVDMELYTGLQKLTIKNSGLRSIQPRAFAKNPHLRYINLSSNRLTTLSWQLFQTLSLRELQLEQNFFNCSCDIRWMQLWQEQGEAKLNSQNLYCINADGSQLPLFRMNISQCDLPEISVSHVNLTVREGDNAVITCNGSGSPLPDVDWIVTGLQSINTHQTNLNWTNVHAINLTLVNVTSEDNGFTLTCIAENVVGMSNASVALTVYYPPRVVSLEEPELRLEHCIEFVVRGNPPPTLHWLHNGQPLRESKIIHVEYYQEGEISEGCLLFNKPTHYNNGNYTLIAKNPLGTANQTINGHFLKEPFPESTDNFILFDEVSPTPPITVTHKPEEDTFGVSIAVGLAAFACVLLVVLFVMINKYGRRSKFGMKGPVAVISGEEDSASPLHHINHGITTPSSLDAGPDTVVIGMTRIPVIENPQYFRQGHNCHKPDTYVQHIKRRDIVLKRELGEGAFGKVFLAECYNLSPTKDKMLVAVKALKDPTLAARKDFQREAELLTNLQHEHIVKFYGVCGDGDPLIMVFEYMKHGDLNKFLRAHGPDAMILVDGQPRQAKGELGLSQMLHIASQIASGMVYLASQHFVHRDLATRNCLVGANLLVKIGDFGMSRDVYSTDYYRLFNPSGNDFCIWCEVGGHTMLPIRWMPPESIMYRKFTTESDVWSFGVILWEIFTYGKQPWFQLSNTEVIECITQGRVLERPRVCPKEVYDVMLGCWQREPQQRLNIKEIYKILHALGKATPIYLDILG
Sequence of Mitogen-activated protein kinase 3 (Mus musculus) (Q63844 whole entry, looked up): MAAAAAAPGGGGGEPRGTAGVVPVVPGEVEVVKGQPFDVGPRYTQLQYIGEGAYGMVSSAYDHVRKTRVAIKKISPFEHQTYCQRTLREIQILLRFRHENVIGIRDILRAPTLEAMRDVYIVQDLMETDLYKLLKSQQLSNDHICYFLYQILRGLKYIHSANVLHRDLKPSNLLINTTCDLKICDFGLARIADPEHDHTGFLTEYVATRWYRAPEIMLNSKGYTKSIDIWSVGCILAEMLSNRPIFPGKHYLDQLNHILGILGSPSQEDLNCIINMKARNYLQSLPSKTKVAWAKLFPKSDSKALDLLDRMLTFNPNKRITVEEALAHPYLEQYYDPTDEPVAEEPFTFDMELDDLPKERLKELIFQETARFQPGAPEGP
Sequence of Mitogen-activated protein kinase 1 (Mus musculus) (P63085 whole entry, looked up): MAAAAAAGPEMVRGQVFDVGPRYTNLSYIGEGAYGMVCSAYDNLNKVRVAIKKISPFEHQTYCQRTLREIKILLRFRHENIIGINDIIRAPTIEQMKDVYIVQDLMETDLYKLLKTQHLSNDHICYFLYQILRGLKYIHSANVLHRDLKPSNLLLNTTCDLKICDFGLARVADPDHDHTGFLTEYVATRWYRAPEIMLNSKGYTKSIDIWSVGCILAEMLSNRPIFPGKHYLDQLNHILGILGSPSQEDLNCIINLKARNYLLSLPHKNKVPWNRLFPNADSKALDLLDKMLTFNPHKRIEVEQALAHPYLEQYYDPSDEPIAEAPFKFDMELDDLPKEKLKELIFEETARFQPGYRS
Sequence of Mitogen-activated protein kinase 1 (Homo sapiens) (P28482 whole entry): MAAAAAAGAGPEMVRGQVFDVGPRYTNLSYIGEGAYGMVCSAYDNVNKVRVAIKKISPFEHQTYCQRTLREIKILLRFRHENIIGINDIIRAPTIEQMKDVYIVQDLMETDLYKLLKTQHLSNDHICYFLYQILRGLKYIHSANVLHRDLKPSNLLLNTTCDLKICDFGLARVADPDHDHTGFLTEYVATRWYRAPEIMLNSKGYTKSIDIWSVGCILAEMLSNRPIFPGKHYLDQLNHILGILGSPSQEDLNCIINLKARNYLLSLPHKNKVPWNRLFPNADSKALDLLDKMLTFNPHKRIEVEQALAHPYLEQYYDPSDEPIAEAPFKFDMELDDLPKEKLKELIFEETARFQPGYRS

Q: For `CC(C)=CCC[C@]1(C)C=Cc2c(O)c3c(c(CC=C(C)C)c2O1)O[C@]12C(C[C@@H]4CC1C(C)(C)O[C@@]2(C/C=C(/C)C(=O)O)C4O)C3=O` (stereo partly specified), which Activity [1] is on record?
A: The Activity was “Active”.

Q: What about the Activity [2] of the same molecule?
A: Its Activity is “inactive”.

Q: And the Activity [3]?
A: The Activity was “Active”.

Q: And the Activity [4]?
A: Its Activity is “inactive”.

Q: And the Activity [5]?
A: The Activity was “Active”.

Q: What does the source list for `CC(=O)Oc1c2c(c(CC=C(C)C)c3c1C(=O)C1=C[C@@H]4CC5C(C)(C)O[C@@](C/C=C(\C)C(=O)O)(C4=O)[C@@]15O3)O[C@](C)(CCC=C(C)C)C=C2`?
A: Activity [1]: Active; Activity [3]: Active; Activity [4]: inactive; Activity [5]: Active

Q: With `CC(C)=CCC[C@]1(C)C=Cc2c(O)c3c(c(CC=C(C)C)c2O1)O[C@]12C(=C[C@@H]4CC1C(C)(C)O[C@@]2(C/C=C(/C)C(N)=O)C4=O)C3=O` [GAMBOGIC AMIDE] as the molecule, how does the Activity [6] read?
A: Its Activity is “inactive”.

Q: What about the Activity [7] of the same molecule?
A: Its Activity is “Active”.

Q: And the Activity [8]?
A: Its Activity is “Active”.

Q: What about the Activity [9] of the same molecule?
A: The Activity was “Dose-dependent effect”.

Q: And the Activity [10]?
A: Its Activity is “Dose-dependent effect”.

Q: And the Activity [11]?
A: The Activity was “Active”.

Q: What about the Activity [12] of the same molecule?
A: The Activity was “inactive”.

Q: And the Activity [13]?
A: Its Activity is “Active”.

Q: What about the Activity [14] of the same molecule?
A: The Activity was “Active”.

Q: And the Activity [15]?
A: The Activity was “Active”.

Q: What about the Activity [16] of the same molecule?
A: Its Activity is “tde”.

Q: What about the Activity [1] of the same molecule?
A: The Activity was “Active”.

Q: And the Activity [17]?
A: The Activity was “Active”.

Q: What about the Activity [18] of the same molecule?
A: Its Activity is 6.3%.

Q: And the Activity [19]?
A: The Activity was “Active”.

Q: What about the Activity [20] of the same molecule?
A: Its Activity is “Active”.

Q: What about the Activity [21] of the same molecule?
A: The Activity was “Active”.

Q: And the Activity [3]?
A: The Activity was “Active”.

Q: And the Activity [22]?
A: The Activity was 1.8%.

Q: What about the Activity [4] of the same molecule?
A: Its Activity is “Active”.

Q: And the Activity [23]?
A: The Activity was “Dose-dependent effect”.

Q: What about the Activity [24] of the same molecule?
A: Its Activity is “Active”.

Q: What about the Activity [25] of the same molecule?
A: The Activity was “inactive”.

Q: And the EC50 [26]?
A: The EC50 was 5 nM.

Q: And the Activity [27]?
A: Its Activity is “inactive”.

Q: What about the Activity [28] of the same molecule?
A: Its Activity is “inactive”.

Q: And the Activity [29]?
A: The Activity was “Active”.

Q: And the Activity [30]?
A: The Activity was “Active”.

Q: And the Activity [31]?
A: Its Activity is “Active”.

Q: What about the Activity [32] of the same molecule?
A: Its Activity is “Active”.

Q: What about the Activity [33] of the same molecule?
A: The Activity was “Active”.

Q: What about the Activity [5] of the same molecule?
A: Its Activity is “Active”.

Q: And the Activity [34]?
A: Its Activity is “Active”.

Q: And the Activity [35]?
A: Its Activity is “Active”.

Q: What about the Activity [36] of the same molecule?
A: Its Activity is “inactive”.

Q: What about the Activity [37] of the same molecule?
A: The Activity was “Active”.

Q: With `COC(=O)/C(C)=C\C[C@@]12OC(C)(C)C3C[C@@H](C=C4C(=O)c5c(OC)c6c(c(CC=C(C)C)c5O[C@]431)O[C@](C)(CCC=C(C)C)C=C6)C2=O` as the molecule, how does the Activity [1] read?
A: The Activity was “Active”.

Q: What about the Activity [3] of the same molecule?
A: Its Activity is “Active”.

Q: What about the Activity [4] of the same molecule?
A: Its Activity is “inactive”.

Q: What about the Activity [24] of the same molecule?
A: The Activity was “inactive”.

Q: What about the EC50 [26] of the same molecule?
A: The EC50 was 120 nM.

Q: And the Activity [5]?
A: The Activity was “Active”.

From ChEMBL document CHEMBL1147069, “Gambogic amide, a selective agonist for TrkA receptor that possesses robust neurotrophic activity, prevents neuronal cell death” (Proc Natl Acad Sci U S A, 2007)
